Compound activity as filed in PubChem.
CSC inhib – cancer stem cell inhibition | inhibition, % at 7.5 µM | AID 2717 | cancer stem cell-like cells viability, luminescence | 1.1% of 300,000 active; in the data active means inhibition above about 75%; tested in HMLE shEcad cells
PREPL inh – inhibits the human prolyl oligopeptidase-like enzyme | recombinant PREPL, fluorescence polarization activity-based probe | 0.68% of 320,000 active | inhibition, % at 5.96 µM; in the data active means inhibition above about 43%;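 further: 0% = enzyme with DMSO and 100% = wells lacking enzyme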
Target sequence (Q4J6C6 whole entry, looked up): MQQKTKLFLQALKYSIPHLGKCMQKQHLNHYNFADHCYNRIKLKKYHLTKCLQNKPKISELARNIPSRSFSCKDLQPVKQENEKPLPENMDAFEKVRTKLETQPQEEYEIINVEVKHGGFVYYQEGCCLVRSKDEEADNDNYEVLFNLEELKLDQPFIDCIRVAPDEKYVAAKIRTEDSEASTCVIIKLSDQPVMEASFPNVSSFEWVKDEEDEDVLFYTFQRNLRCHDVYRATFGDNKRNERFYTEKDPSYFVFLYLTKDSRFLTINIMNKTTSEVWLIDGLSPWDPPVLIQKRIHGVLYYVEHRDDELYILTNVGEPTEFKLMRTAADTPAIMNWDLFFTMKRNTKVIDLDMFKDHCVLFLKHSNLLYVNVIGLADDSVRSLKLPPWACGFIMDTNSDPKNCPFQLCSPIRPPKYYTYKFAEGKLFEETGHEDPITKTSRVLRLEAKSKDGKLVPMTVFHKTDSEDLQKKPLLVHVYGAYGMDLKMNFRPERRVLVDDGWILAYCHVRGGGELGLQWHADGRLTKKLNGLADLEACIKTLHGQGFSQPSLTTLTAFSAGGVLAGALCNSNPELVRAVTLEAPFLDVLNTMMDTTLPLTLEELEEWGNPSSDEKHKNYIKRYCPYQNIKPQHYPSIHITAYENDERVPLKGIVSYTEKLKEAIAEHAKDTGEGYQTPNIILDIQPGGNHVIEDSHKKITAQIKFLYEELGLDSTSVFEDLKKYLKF
Beta cell apopt – beta cell apoptosis inhibition. protection from apoptosis, % (test concentration not listed). 0.8% of 300,000 active. AID 435005. INS-1E cytokine-induced death, ATP luminescence, 48 h; percent of positive-control rescue, neutral wells zero;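 active means Every replicate reaches about 75%, or at least half do and their mean reaches it too, limit read from the data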;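 further: 0% = cytokine-treated negative control wells and 100% = positive control rescue; higher means more ATP so stronger rescue from cytokine killing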
T cruzi repl – T. cruzi replication inhibition | T. cruzi beta-gal in NIH3T3, luminescence, 90 h | inhibition, % (test concentration not listed) | 1.4% of 300,000 active;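 active means mean inhibition across valid replicates above about 55%, limit read from the data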;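 further: signal also drops with host cell toxicity which is not excluded here; 0% = plate median of DMSO wells and 100% = zero luminescence signal; higher percent means less beta-gal luminescence so fewer parasites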
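System: mouse NIH/3T3 fibroblasts infected with β-gal-expressing T. cruzi Tulahuen C4 / Input: NIH/3T3 cells, 5,000 per well / Buffer or medium: Low-serum DMEM with 2% FBS / Probe or stimulus: 5000 reporter trypomastigotes per well / Schedule: ≥90 h infection period, 3 h prior cell attachment / Measured by: GalScreen luminescence, 60 min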
NR3A LBD binder – modulates the human NR3A ligand-binding domain | Tm shift relative to glycine control, % at 25 µM | NR3A LBD differential scanning fluorimetry, Tm shift; 0% = protein alone, 100% = glycine-bound protein | AID 1259313 | 2.5% of 340,000 active;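 active means melting temperature shift of at least 10% of the positive control shift, at one fixed dose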
CHOP inhibitor – blocks CHOP induction under ER stress; CHO-K1 CHOP-promoter luciferase, tunicamycin-induced, 15-18 h; inhibition, % at 10 µM; 3.8% of 220,000 active; AID 2732;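 active means compounds that reduced the stress-induced luciferase reporter signal by more than about 70% of percent inhibition, limit read from the data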;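 further: 0% = tunicamycin plus vehicle and 100% = wells without tunicamycin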
CHOP inh conf – confirmation of CHOP induction inhibitors; 45% of 2,100 active; CHO-CHOP promoter luciferase reporter, tunicamycin-induced, luminescence; shares compounds with CHOP inhibitor; inhibition, % at 10 µM;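 active means mean of three repeat readings of reporter signal inhibition above a set limit, cut at about 70% in these data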;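 further: 0% = tunicamycin plus vehicle and 100% = wells lacking tunicamycin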
Active calls of the source: *; . = not tested or not shown; ! = not confirmed by another sample. Most compounds without a hit are left out; they make up all but 6.7% or so of the library.

SMILES	CSC inhib	PREPL inh	Beta cell apopt	T cruzi repl	NR3A LBD binder	CHOP inhibitor	CHOP inh conf
CCCc1cc(-c2[nH]ncc2-c2ccc3c(c2)OCCCO3)c(O)cc1O	95*	3	-21	19	12*	101*	9
COCCNC(=O)c1cc2cc(Cl)cc(Cl)c2oc1=O	-2	-2	-3	-14	1	4	.
Cc1nc2sccn2c(=O)c1S(=O)(=O)NCc1ccccc1Cl	2	-1	-2	0	1	.	.
O=C(CCl)Nc1cn(-c2ccccc2)nc1-c1ccc(F)cc1	7	13	-9	-16	1	105*	100*
COc1ccc(C2=NOC3(CC(=O)N(c4ccc(C)cc4)C3=O)C2)c(OC)c1 (centres undefined)	-7	2	-6	2	1	26	.
Clc1ccccc1/C=N/NC1=Nc2cccc3cccc1c23	1	6	13	8	19*	98*	-22
N#CC1c2ccccc2C=CN1C(=O)N(c1ccccc1)c1ccccc1 (centres undefined)	.	.	.	.	0	.	.
O=S(=O)(C/C(=C/CO)S(=O)(=O)c1ccccc1)c1ccccc1	3	-6	90*	62*	0	.	118*
C#CCN(C(=O)c1ccc(OC)c(OC2CCN(C(C)C)CC2)c1)C1CCCCC1	-9	.	4	17	4	.	.
O=C(OC1CCOC1=O)C1CCN(S(=O)(=O)c2c(Cl)cccc2Cl)CC1 (centres undefined)	.	-7	5	20	1	.	.
Cc1nn(-c2ccccc2)c2c1C(c1ccc(F)cc1F)C(C#N)=C(N)O2 (centres undefined)	4	3	5	12	-3	99*	17
COc1ccccc1-n1c(=O)c(C#N)c(-c2ccc([N+](=O)[O-])cc2)c2cc(C(=O)c3cc(F)ccc3O)cnc21	-2	9	12	42	-4	15	.
CCCC(NCC(O)COc1ccc(-c2ccccc2)cc1)c1ccccc1 (centres undefined)	.	1	-3	66*	-2	103*	125*
CC(Oc1cccnc1[N+](=O)[O-])C(=O)Nc1ccc(Cl)cn1 (centres undefined)	-17	5	-4	.	1	.	.
Cc1ccc(S(=O)(=O)Nc2ccc(NC(=O)Nc3cccc(C(F)(F)F)c3)cc2)cc1	96*	4	96*	-3	37*	99*	116*
CC1CC(C)CN(C(=O)CSc2nc(N)cc(=O)[nH]2)C1 (centres undefined)	-11	1	-8	-9	-4	-3	.
c1ccc(-c2nc(NCc3cccnc3)c3ccccc3n2)cc1	8	3	-1	37	-10	-6	.
O=C(c1nnsc1S(=O)c1ccc(Cl)cc1)N1CCOCC1 (centres undefined)	.	.	.	63*	1	107*	54
Cc1cc(NC(=O)/C(C#N)=C/c2ccco2)n(-c2ccccc2)n1	5	12	5	2	-2	14	.
C=C(C)COc1ccc(-c2[nH]ncc2Oc2cccc(OC)c2)c(O)c1	-9	6	1	-4	0	103*	12
CC1CCCN(C(=O)c2ccc(S(=O)(=O)N3CCC(c4nc5ccccc5s4)CC3)cc2)C1 (centres undefined)	25	16	39	35	2	.	.
C/C(=C\c1ccco1)C1C(C#N)=C(N)Oc2n[nH]c(-c3ccc(C)cc3)c21 (centres undefined)	8	24	-20	-28	-5	105*	114*
CCN(CC)C(=O)CSc1nc(N)c(C#N)c(-c2cccs2)c1C#N	-8	-6	3	12	1	2	.
O=C(NCCNC(=O)c1cc(OCC(F)(F)F)ccc1OCC(F)(F)F)Nc1cccc(C(F)(F)F)c1	38	-9	19	-24	5	104*	101*
COc1cc(/C=C/C(=O)OC2CC3CCC2(C)C3(C)C)ccc1O (centres undefined)	-7	2	-2	0	2	100*	102*
SMILES	CSC inhib	PREPL inh	Beta cell apopt	T cruzi repl	NR3A LBD binder	CHOP inhibitor	CHOP inh conf
CCCCC1=CC2=C(c3ccco3)C(=O)C(C)(OC(=O)c3ccc(OC)cc3)C(=O)C2=CN1Cc1ccco1 (centres undefined)	-13	30	-2	13	-2	102*	37
CCC(C)Sc1nc2c(c(=O)[nH]c(=O)n2C)n1Cc1ccc(Cl)cc1 (centres undefined)	12	6	12	22	2	98*	103*
CCOC(=O)c1cccc(NC(=O)CSc2nnc(COc3ccccc3C)o2)c1	8	-7	1	15	-4	108*	12
C=C(C)[C@@H]1CC[C@]2(C(=O)O)CC[C@]3(C)[C@H](CC[C@@H]4[C@@]5(C)CC[C@H](O)C(C)(C)[C@@H]5CC[C@]43C)[C@@H]12	84*	2	.	-17	1	103*	66
Cc1ccc(-n2c(=O)[nH]c3c(C(N)=O)nc(-c4ccc(C)o4)nc32)cc1	-10	2	3	5	-1	107*	121*
Cc1ccc(NNC(=S)Nc2ccc(C(C)C)cc2)c(C)c1	67	-3	-6	11	2	106*	16
Nc1nc(N)c2[nH]c(-c3ccccc3)nc2n1	.	.	.	-3	0	.	.
COc1cc(C2C3=C(COC3=O)OC(C)(C)Oc3cc4c(cc32)OCO4)cc(OC)c1OC (centres undefined)	.	.	.	.	0	.	.
O=[N+]([O-])c1ccc(-c2nn(-c3ccccc3)cc2/C=N/n2c(-c3cccs3)n[nH]c2=S)cc1	10	2	56	1	-2	102*	101*
O=C(NCC1OCCc2ccccc21)c1ccc(NC(=O)c2ccc(Cl)cc2)cc1 (centres undefined)	-11	-6	37	16	-7	103*	57
CCc1ccccc1Nc1nc(N)nc(COC(=O)CCC(=O)c2ccc(F)cc2)n1	.	2	-9	.	-1	.	.
CCC(CO)Oc1cc(NC(=O)c2ccccc2[N+](=O)[O-])c2ncn(C(C)C)c2c1 (centres undefined)	.	8	-2	.	0	.	.
Cc1ccc(-n2c(N)c(C(=O)Nc3c(C)n(C)n(-c4ccccc4)c3=O)c3nc4ccccc4nc32)cc1	-19	14	8	13	-2	107*	55
CCOC(=O)C1=C(N)Oc2c(c(=O)[nH]c3ccccc23)C1c1ccccc1 (centres undefined)	-5	-10	-10	3	2	97*	-4
c1ccc2sc(NC3=NCN(CCN4CCOCC4)CN3)nc2c1	-4	10	-2	44	-2	29	.
COc1ccc(OC)c2sc(NC(=O)c3ccc(Cl)s3)nc12	13	-10	3	1	-5	103*	86*
Cc1ccc(S(=O)(=O)N[C@@H](Cc2ccccc2)C(=O)CCl)cc1	55	-6	-7	.	-14	108*!	-261
Oc1cccc2ccc(/C=C/c3cccs3)nc12	53	2	22	32	-2	12	.
O=C(COC(=O)c1cccc(NC(=O)c2ccco2)c1)c1ccc(Br)cc1	9	-11	7	5	3	105*	37
CC(=O)c1ccc2c(c1)N(CCCN1CCC(CCO)CC1)c1ccccc1S2	11	40	.	.	-1	.	.
